In ChEMBL document CHEMBL1149300, “Novel retinoic acid metabolism blocking agents endowed with multiple biological activities are efficient growth inhibitors of human breast and prostate cancer cells in vitro and a human breast tumor xenograft in nude mice” (J Med Chem, 2004):
The source made the active and inactive calls. The rule behind the calls is not given here.

Columns and labels:
[1] = Inhibition of ATRA hydroxylase in Syrian golden hamster liver microsome assessed ATRA metabolism using [11.12-3H]-ATRA; assay type: microsomes, Mesocricetus auratus
Summary of the method: (§1)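 Microsomes from male Syrian golden hamster liver, or from T47D cells pretreated with 1 µM ATRA. Incubation in 0.1 M phosphate buffer pH 7.4 with NADPH, MgCl2 and BSA, inhibitor in DMSO; 3 min preincubation at 37 °C, then [11,12-3H]-ATRA for 30 min at 37 °C under oxygen. Ethyl acetate extraction, reverse-phase HPLC with radiometric detection; percent polar metabolites; IC50 from dose-response curves.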

MDA-MB-231 [2] = experiment: Growth inhibition of human MDA-MB-231 cells after 6 days by MTT assay; assay type: functional, cell-based; conditions: MDA-MB-231, 144 h
[3] = target: T1, Retinoic acid receptor alpha (Homo sapiens, UniProt P10276); experiment: Displacement of [11,12-3H]ARTA from RARalpha
T1 sequence (P10276 whole entry): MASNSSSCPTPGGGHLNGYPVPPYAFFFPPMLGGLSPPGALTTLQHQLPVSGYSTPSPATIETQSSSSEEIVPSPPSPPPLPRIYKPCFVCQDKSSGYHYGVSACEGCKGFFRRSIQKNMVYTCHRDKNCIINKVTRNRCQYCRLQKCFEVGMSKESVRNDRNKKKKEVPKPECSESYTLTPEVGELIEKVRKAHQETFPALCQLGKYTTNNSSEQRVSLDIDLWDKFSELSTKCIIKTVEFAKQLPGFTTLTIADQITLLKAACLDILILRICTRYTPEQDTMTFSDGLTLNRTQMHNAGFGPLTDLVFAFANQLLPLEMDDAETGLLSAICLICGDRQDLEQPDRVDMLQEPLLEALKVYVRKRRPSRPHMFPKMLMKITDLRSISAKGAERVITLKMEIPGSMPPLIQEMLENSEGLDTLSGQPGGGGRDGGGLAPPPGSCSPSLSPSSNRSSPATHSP
Summary of the method: (§2)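 Recombinant S-Tag RARα, RARβ or RARγ fusion protein extracts (10-30 µg/mL total protein) in HEPES pH 7.9 binding buffer. Incubated with 1 nM [3H]all-trans-RA and 0-500 nM test compound for 3 h at 27 °C.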

[4] = target: T2, Retinoic acid receptor beta (Homo sapiens, UniProt P10826); experiment: Displacement of [11,12-3H]ARTA from RARbeta; summary of the method: as §2
T2 sequence (P10826 whole entry): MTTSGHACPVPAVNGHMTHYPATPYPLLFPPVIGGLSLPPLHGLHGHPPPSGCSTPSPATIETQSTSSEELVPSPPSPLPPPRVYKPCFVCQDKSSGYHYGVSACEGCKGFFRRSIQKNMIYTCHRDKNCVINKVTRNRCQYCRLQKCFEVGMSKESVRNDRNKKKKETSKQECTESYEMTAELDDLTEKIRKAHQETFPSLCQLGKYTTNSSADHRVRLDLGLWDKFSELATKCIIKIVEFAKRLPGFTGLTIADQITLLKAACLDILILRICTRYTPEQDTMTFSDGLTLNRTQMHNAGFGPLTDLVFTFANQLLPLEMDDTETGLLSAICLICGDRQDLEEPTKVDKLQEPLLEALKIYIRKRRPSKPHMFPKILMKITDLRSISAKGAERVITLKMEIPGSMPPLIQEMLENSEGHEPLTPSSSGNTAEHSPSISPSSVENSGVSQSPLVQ

[5] = Displacement of [11,12-3H]ARTA from RARgamma; parameters: species or system Homo sapiens
Summary of the method: as §2, with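 “°C. Nonspecific binding measured with a 200-fold excess of unlabeled RA; IC50 from dose-response curves, at least two experiments.” for “°C.”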

Cytochrome P450 26A1 [6] = target: T3, Cytochrome P450 26A1 (Homo sapiens, UniProt O43174); experiment: Inhibition of ATRA-induced CYP26 in human MCF7 cells assessed ATRA as metabolism using [11.12-3H]-ATRA; assay type: functional, cell-based
T3 sequence (O43174 whole entry): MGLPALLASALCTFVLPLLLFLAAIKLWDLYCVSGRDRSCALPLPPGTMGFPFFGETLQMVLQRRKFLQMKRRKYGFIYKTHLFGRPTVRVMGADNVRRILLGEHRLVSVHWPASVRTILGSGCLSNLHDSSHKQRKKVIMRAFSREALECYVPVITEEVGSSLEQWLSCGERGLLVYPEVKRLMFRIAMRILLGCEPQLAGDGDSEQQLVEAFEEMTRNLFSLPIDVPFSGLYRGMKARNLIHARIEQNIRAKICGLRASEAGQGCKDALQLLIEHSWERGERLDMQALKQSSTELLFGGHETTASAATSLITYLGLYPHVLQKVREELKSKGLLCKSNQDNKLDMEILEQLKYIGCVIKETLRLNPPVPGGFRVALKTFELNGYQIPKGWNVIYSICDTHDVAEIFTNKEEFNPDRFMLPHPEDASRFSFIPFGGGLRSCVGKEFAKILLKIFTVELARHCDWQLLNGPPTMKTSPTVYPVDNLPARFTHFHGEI
Summary of the method: (§3)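 MCF-7 or T47D cells (1 × 10^6 per well) induced with 1 µM ATRA for 12-15 h, washed, then given inhibitor (0.0001-10 µM, ethanol stock) plus 0.001 µM [11,12-3H]-ATRA for 5 h. Media and cells extracted with ethyl acetate; metabolites measured by reverse-phase HPLC with radiometric detection; IC50 from dose-response curves.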

Cytochrome P450 26A1 [7] = target: T3, Cytochrome P450 26A1; experiment: Inhibition of ATRA-induced CYP26 in human T47D cells assessed as ATRA metabolism using [11.12-3H]-ATRA; assay type: functional, cell-based; summary of the method: as §3
MCF7 [8] = experiment: Growth inhibition of human MCF7 cells after 6 days by MTT assay; assay type: functional, cell-based; conditions: MCF7, 144 h
Summary of the method: (§4)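 MCF-7 (IMEM, 5% FBS) or T47D (RPMI 1640, 10% FBS) cells, 1 × 10^4 per well, adhered ~18 h, then exposed to 0.0001-10 µM drug (ethanol) for 6 days with media and drug renewed on day 4. MTT for 2 h, formazan dissolved in DMSO, A540. Triplicate wells, 2-3 experiments; IC50 by nonlinear regression.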

T47D [9] = experiment: Growth inhibition of human T47D cells after 6 days by MTT assay; assay type: functional, cell-based; conditions: 144 h; summary of the method: as §4
LNCaP [10] = experiment: Growth inhibition of human LNCaP cells after 6 days by MTT assay; assay type: functional, cell-based; conditions: 144 h
Summary of the method: (§5)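 LNCaP cells (1 × 10^4) on poly-L-lysine-coated wells, attached 36 h; PC-3 cells (1 × 10^4), uncoated, attached 24 h; both in RPMI 1640. Treated with a concentration range of drug for 6 days, medium changed every 3 days. MTT read-out at 540 nm; IC50 by nonlinear regression from at least two experiments.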

PC-3 = experiment: Growth inhibition of human PC3 cells after 6 days by MTT assay; assay type: functional, cell-based; conditions: PC-3, 144 h; summary of the method: as §5
LNCaP [11] = experiment: Induction of cell differentiation in human LNCaP cells after 6 days; assay type: functional, cell-based
Summary of the method: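 LNCaP cells given 1 µM compound, alone or with 1 µM ATRA, for 6 days. Lysates (50 µg) run on 10% SDS-PAGE and Western blotted with anti-cytokeratin 8/18, β-actin as control. ECL detection; band intensity by densitometry taken as the differentiation marker.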

Cytochrome P450 26A1 [12] = target: T3, Cytochrome P450 26A1; experiment: Inhibition of ATRA-induced CYP26 in human T47D cell microsome assessed as ATRA metabolism using [11.12-3H]-ATRA; assay type: functional, microsomes; summary of the method: as §1
MDA-MB-231 [13] = experiment: Growth inhibition of human MDA-MB-231 cells up to 10 uM after 6 days by MTT assay; assay type: functional, cell-based
MCF7 [14] = experiment: Induction of apoptosis in human MCF7 cells at 1 uM for 6 days by TUNEL assay; assay type: functional, cell-based
Summary of the method: (§6)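 MCF-7 or T47D cells exposed to 1 µM compound for 6 days, then trypsinized, fixed in 1% paraformaldehyde and stored in 70% ethanol at -20 °C overnight. TdT/BrdUTP labeling (APO-BRDU TUNEL), fluorescein anti-BrdU plus PI/RNase stain; apoptotic cells counted by flow cytometry.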

T47D [15] = experiment: Induction of apoptosis in human T47D cells at 1 uM for 6 days by TUNEL assay; assay type: functional, cell-based; summary of the method: as §6

## COC(=O)/C=C(C)/C=C/C=C(C)/C=C/C1=C(C)C(=N/O)/CCC1(C)C
[1]
  IC50: 23 nM

## CC1=C(/C=C/C(C)=C/C=C/C(C)=C/C(=O)n2ccnc2)C(C)(C)CCC1
[1]
  IC50: 61.2 nM
MDA-MB-231 [2]
  IC50: 7000 nM
[3]
  IC50: > 1000 nM
[4]
  IC50: 500 nM
[5]
  IC50: 500 nM

## CC1=C(/C=C/C(C)=C/C=C/C(C)=C/C(=O)n2cncn2)C(C)(C)CCC1
[1]
  IC50: 51.7 nM
[3]
  IC50: 20 nM
[4]
  IC50: 90 nM
[5]
  IC50: 80 nM

## CC1=C(/C=C/C(C)=C/C=C/C(C)=C/C(=O)Nc2ccc(O)cc2)C(C)(C)CCC1n1ccnc1 (racemic)
[1]
  IC50: 43.7 nM
  Ki: 0.35 nM
Cytochrome P450 26A1 [6]
  IC50: 56 nM
Cytochrome P450 26A1 [7]
  IC50: 24 nM
MCF7 [8]
  IC50: 610 nM
T47D [9]
  IC50: 570 nM
MDA-MB-231 [2]
  IC50: 6300 nM
LNCaP [10]
  IC50: 9000 nM
PC-3
  IC50: 1500 nM

## CC1=C(/C=C/C(C)=C/C=C/C(C)=C/C(=O)n2ccnc2)C(C)(C)CCC1n1ccnc1 (racemic)
LNCaP [11]
  Activity: Active
[1]
  IC50: 0.05 nM
  Ki: 62 nM
Cytochrome P450 26A1 [6]
  IC50: 24.7 nM
Cytochrome P450 26A1 [7]
  IC50: 10 nM
Cytochrome P450 26A1 [12]
  IC50: 5.2 nM
MCF7 [8]
  IC50: 130 nM
T47D [9]
  IC50: 9 nM
MDA-MB-231 [13]
  Activity: inactive
LNCaP [10]
  IC50: 10000 nM
PC-3
  IC50: 5800 nM
MCF7 [14]
  Activity: Active
T47D [15]
  Activity: Active

## COC(=O)/C=C(C)/C=C/C=C(C)/C=C/C1=C(C)C(n2cnnc2)CCC1(C)C (racemic)
[1]
  IC50: 21.7 nM

## COC(=O)/C=C(C)/C=C/C=C(C)/C=C/C1=C(C)C(n2ccnc2)CCC1(C)C (racemic)
[1]
  IC50: 0.009 nM
  Ki: 46 nM
Cytochrome P450 26A1 [6]
  IC50: 200 nM
Cytochrome P450 26A1 [7]
  IC50: 215 nM
Cytochrome P450 26A1 [12]
  IC50: 40 nM
MDA-MB-231 [2]
  IC50: 7500 nM

## CC1=C(/C=C/C(C)=C/C=C/C(C)=C\C(=O)Nc2ccc(O)cc2)C(C)(C)CCC1n1ccnc1 (racemic)
[1]
  IC50: 76.7 nM
  Ki: 0.78 nM

## CC1=C(/C=C/C(C)=C/C=C/C(C)=C\C(=O)n2ccnc2)C(C)(C)CCC1n1ccnc1 (racemic)
[1]
  IC50: 57.5 nM
